Assay results from different studies.
Lines come from different studies, so protocols differ.
Target: Phosphatidylinositol 4,5-bisphosphate 3-kinase catalytic subunit gamma isoform (PIK3CG, Homo sapiens, UniProt P48736)

CC#CC(=O)N1CCC[C@H]1c1nc(-c2ccc(C(=O)Nc3ccccn3)cc2)c2c(N)nccn12  inhibition (enzyme activity; inhibitor; 1 µM): 0%
COc1ccc2oc(-c3ccc4nc(N)oc4c3)c/c(=N\c3ccccc3NC(=O)CCN)c2c1  remaining activity (enzyme activity; inhibitor; 1 µM): 98%
C1=C/COCc2cc(ccc2OCCN2CCCC2)Nc2nccc(n2)-c2cccc(c2)COC/1  remaining binding (binding; 0.1 µM): 4.3%
Cc1nc(NC(=O)N2CCC[C@H]2C(N)=O)sc1-c1ccnc(C(C)(C)C(F)(F)F)c1  inhibition (enzyme activity; inhibitor; ADP detection; 10 µM): 73.3%
N#Cc1ccc(NC(=O)Nc2ccccc2)cc1  remaining binding (cell-free assay; competition with immobilised ligand; 25 µM): 77%
C#Cc1cnc(Nc2ccnc(CO)c2)nc1Nc1ccccc1S(C)(=O)=NC#N (stereo not shown)  remaining signal (cell-free assay; 1 µM): 15%
C[C@H]1CC[C@H](n2c3cnccc3c3cnc(Nc4ccc5c(n4)CCN(C(=O)CO)C5)nc32)CC1  remaining signal (cell-free assay; 1 µM): 47%
CCCCC(=O)Nc1ccc(-c2ccc3ncn(CCC)c(=O)c3c2)cn1  remaining binding (binding; competition with immobilised ligand; 0.5 µM): 100%
CO[C@@H]1[C@H](N(C)C(=O)c2ccccc2)C[C@H]2O[C@]1(C)n1c3ccccc3c3c4c(c5c6ccccc6n2c5c31)C(=O)NC4  inhibition (enzyme activity; inhibitor; 1 µM): 34%
COc1ccc2[nH]c3c4[nH]c5ccc(OC)cc5c4c4c(c3c2c1)C(=O)NC4=O  remaining binding (binding; 1 µM): 87%
